Compound activity from PubChem BioAssay.
Compounds with a hit are over-represented: about 4.1% of the library has one in this group of screens.
KCC2 mod = modulates chloride dependent transport by human KCC2 | Q9H2X9 | KCC2 cells, thallium flux FluoZin-2 fluorescence | B-score of Tl+ flux slope (higher = more flux/activation; lower = inhibition) at 10 µM | actives 2.2% (n = 190,000) | AID 1456;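 active = thallium flux slope and its plate-corrected score both differing from the plate sample mean at a set confidence after two filtering rounds, in either direction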;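 also: slope of fluorescence scaled to starting intensity during 10 to 20 s after thallium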
KCNK9 inh = blocks the human KCNK9 two-pore domain potassium channel | HEK293 KCNK9, FluxOR thallium flux fluorescence; hits give low values | B-score at 10 µM | actives 1.2% (n = 310,000);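 active = ratio B-score over 3 SD below the library mean, with starting fluorescence within 5 SD of its mean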;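 also: negative B-score means less thallium flux so channel inhibition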
Target sequence (Q9NPC2 whole entry, looked up, the tested form may be a part): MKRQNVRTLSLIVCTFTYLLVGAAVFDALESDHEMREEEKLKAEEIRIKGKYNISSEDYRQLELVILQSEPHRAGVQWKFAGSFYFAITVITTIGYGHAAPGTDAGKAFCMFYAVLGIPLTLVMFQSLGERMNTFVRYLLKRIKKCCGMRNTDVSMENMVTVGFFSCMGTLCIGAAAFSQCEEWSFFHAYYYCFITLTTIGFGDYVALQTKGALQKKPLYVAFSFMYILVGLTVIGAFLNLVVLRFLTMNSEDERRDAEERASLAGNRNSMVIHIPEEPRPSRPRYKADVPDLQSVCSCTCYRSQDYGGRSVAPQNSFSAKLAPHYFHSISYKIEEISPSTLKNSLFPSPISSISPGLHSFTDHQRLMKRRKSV
hERG protect = compounds protecting human hERG from proarrhythmic drug block | CHO-hERG, FluxOR thallium flux, dofetilide IC70 present | activation (rescue from dofetilide block), less the hit threshold, % at 10 µM | Q12809 | actives 0.51% (n = 310,000);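 active = activation above the mean of controls blocked by dofetilide plus 5 SD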;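 also: thallium influx through hERG after potassium depolarization seen as dye fluorescence rise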
KCNK3 inh = human KCNK3 channel inhibition, primary screen. actives 0.84% (n = 340,000). AID 602410. CHO-KCNK3 thallium flux, FluxOR fluorescence; hits give low values. B-score at 10 µM;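 active = B-score under library mean minus 4 SD, starting fluorescence ratio at most library mean plus 5 SD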;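 also: more negative B-score means stronger inhibition of thallium flux through KCNK3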
KCNQ1 block = inhibitors of human KCNQ1 potassium channel; P51787; CHO-K1 KCNQ1, FluxOR thallium flux fluorescence; hits give high values; B-score at 10 µM; actives 1.3% (n = 310,000); AID 2642;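 active = compounds whose thallium flux B-score, printed positive for inhibition, exceeds three library SD while starting fluorescence stays within three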;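 also: channel opened by potassium depolarization with thallium stimulus after 20 min compound exposure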
KCNQ1 act = human KCNQ1 channel potentiation or activation; CHO-K1 KCNQ1, thallium flux FluxOR fluorescence; hits give high values; actives 0.35% (n = 310,000); AID 2648; P51787; B-score at 10 µM;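 active = fluorescence ratio B-score, a plate-corrected score, at least three library SD, with initial intensity B-score within 5 SD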
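Assay system: stable KCNQ1 CHO-K1 line; medium: assay buffer, equal DMSO in all wells; timing: 90 min dye loading and 20 min compound exposure, both at room temperature; technique: kinetic FluxOR thallium fluorescence, 10-s 1-Hz baseline, 110-s post-stimulus read; read-out basis: B score of baseline-normalized fluorescence ratio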
KCNK9 inh conf = confirmation of human KCNK9 potassium channel inhibitors; shares compounds with KCNK9 inh; inhibition, % at 10 µM; actives 43% (n = 4,900); HEK293 KCNK9 cells, FluxOR thallium flux fluorescence;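 active = thallium signal inhibited by more than 5 SD of the compound-free buffer control wells, on both duplicate plates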
Kir2-1 spec = selectivity of KCNK9 modulators against mouse Kir2.1; shares compounds with KCNK9 inh; Kir2.1 cells, FluxOR thallium flux fluorescence; inhibition, % at 10 µM; actives 4% (n = 4,900); AID 492993;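 active = thallium signal drop more than 5 SD beyond the mean of the no-compound control wells, seen in both duplicate plates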;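 also: signal is fluorescence rise after thallium addition divided by baseline fluorescence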
KCNK9 uninduced = second check of KCNK9 modulator effects in non-induced HEK293 cells. shares compounds with KCNK9 inh. FluxOR thallium flux. inhibition, % at 10 µM. actives 40% (n = 4,900). AID 492997;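 active = thallium signal drop beyond 5 SD of the untreated control mean, on both duplicate plates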
A number is an active result; - = inactive; . = no result given.

SMILES | KCC2 mod | KCNK9 inh | hERG protect | KCNK3 inh | KCNQ1 block | KCNQ1 act | KCNK9 inh conf | Kir2-1 spec | KCNK9 uninduced
COc1ccc(N2C(=O)CC(Sc3n[nH]c(-c4ccccc4)n3)C2=O)cc1 (stereo not drawn) | - | - | - | - | - | - | . | . | .
CC(=O)NNC(=S)NC(=O)c1ccc(C)cc1 | - | - | - | - | - | - | . | . | .
C=CCn1c(C)cc(-c2csc(NC)n2)c1C | - | . | . | - | . | . | . | . | .
CCn1nc(C)c(CN2CCC(n3nccc3NC(=O)Cc3ccccc3)CC2)c1C | . | - | - | - | - | - | . | . | .
COc1cc(-c2nc(-c3ccc4c(c3)-c3ccccc3S4(=O)=O)c(-c3ccccc3)[nH]2)cc(OC)c1O | . | -16.4 | - | -10.3 | 6 | - | 69.0% | - | 27.5%
N#Cc1cc2c(nc1SCc1cccc(Cl)c1)CCCCC2 | - | -8.3 | - | - | - | - | 27% | - | 35%
O=C(/C=C/c1cccc([N+](=O)[O-])c1)NCCSCc1ccc(Cl)cc1 | - | -8.95 | - | - | - | - | 54.5% | - | 32.5%
O=c1c2cc(Cl)ccc2nc(-c2ccccc2Cl)n1O | - | - | - | - | - | - | . | . | .
CCOc1cc(Br)ccc1S(=O)(=O)N1CCC(C(N)=O)CC1 | - | - | - | - | - | - | . | . | .
CCN(CC(=O)Nc1ccc(OC)cc1)C(=O)Cc1ccsc1 | . | . | . | - | . | . | . | . | .
CCOC(=O)COc1cc2c(C(=O)OCC)c(C)oc2cc1Br | - | - | - | - | - | - | . | . | .
CN1CCN(C2CCCCC2NS(=O)(=O)c2ccccc2)CC1 (stereo not drawn) | . | - | - | - | - | - | . | . | .
CC(C)(C)c1cc(CCC(=O)NN)cc(C(C)(C)C)c1O | - | - | - | - | - | - | . | . | .
O=C1CCc2cc(S(=O)(=O)Nc3ccccc3)cc3c2N1CCC3 | . | - | - | - | - | - | . | . | .
O=C(NCc1ccccc1)c1ccc(C(=O)NCc2ccccc2)cc1 | . | . | . | - | . | . | . | . | .
Cc1ccc(CSCCNC(=O)CSCc2ccc([N+](=O)[O-])cc2)cc1 | . | - | - | - | - | - | - | - | -
CCSCC1COC(c2cccn2Cc2ccc(C)cc2)=N1 (stereo not drawn) | . | - | - | - | - | - | - | - | 26%
CCC(=O)Nc1c(C#N)c2nc3ccccc3nc2n1-c1ccc(C)cc1 | . | . | . | - | . | . | . | . | .
Cc1ccc2[nH]nc(C(=O)N3CCCC(C(=O)c4ccc(Cl)cc4)C3)c2c1 (stereo not drawn) | . | - | - | - | - | - | - | - | -
O=C(Nc1cccc(-c2cccc(F)c2)c1)C1CCN(C2CCOCC2)CC1 | . | - | - | - | - | - | . | . | .
COc1ccc(OCc2cccc(C(=O)Nc3ccc(CN4CCCCC4)cc3)c2)cc1 | - | - | - | - | - | - | . | . | .
CCC1CCCCN1S(=O)(=O)c1ccc(NC(=O)c2snnc2C)cc1 (stereo not drawn) | . | - | - | - | - | - | . | . | .
CCCNC(=O)C(CC)NC(=O)c1cccc([N+](=O)[O-])c1 (stereo not drawn) | . | . | . | - | . | . | . | . | .
CCOC(=O)c1c(-c2ccc(-c3ccccc3)cc2)csc1NC(=O)CNCCN(C)C | . | -10.5 | - | - | 6 | - | 57.0% | 32.0% | 29.0%
O=[N+]([O-])c1ccc(Oc2c(F)c(F)nc(N3CCCC3)c2F)cc1 | - | - | - | - | 7 | - | - | - | -
SMILES | KCC2 mod | KCNK9 inh | hERG protect | KCNK3 inh | KCNQ1 block | KCNQ1 act | KCNK9 inh conf | Kir2-1 spec | KCNK9 uninduced
COc1cccc(-c2nnc(SCC(=O)Nc3ccc4c(c3)OCCO4)n2Cc2ccco2)c1 | . | -16 | - | - | - | - | 64% | - | 37%
O=C(CSCc1cc(=O)n2nc(C3CC3)sc2n1)Nc1ccc(F)cc1 | . | - | - | - | - | - | . | . | .
COc1ccccc1N1CCN(Cc2ccc(-c3ccccc3[N+](=O)[O-])o2)CC1 | . | - | - | - | - | - | - | - | -
CCOC(=O)c1c(NC(=O)c2nn(CC)cc2Br)c(C#N)nn1-c1ccccc1 | - | -9.35 | - | - | - | - | 30.5% | - | 33.0%
O=C(NC(=S)N1CCN(c2ccccc2)CC1)c1ccco1 | . | . | . | - | . | . | . | . | .
COc1cc(OC)cc(C(=O)N2CCN(c3ccc(N4CCOCC4)nn3)CC2)c1 | . | - | - | - | - | - | . | . | .
COC(=O)c1sccc1NC(=S)N1CCCCC1C (stereo not drawn) | - | - | - | - | - | - | - | - | -
CCC(=O)Nc1cccc(-c2nnc(-c3ccccc3)o2)c1 | . | - | - | - | - | - | . | . | .
CC(C)NC(=O)c1nc2c(nnn2Cc2cccc(Cl)c2)c(=O)[nH]1 | . | - | - | - | - | - | . | . | .
O=C(Oc1ccc2[nH]cc(CCN3C(=O)c4ccccc4C3=O)c2c1)c1ccco1 | . | -11 | - | - | - | - | 26% | - | -
Cn1ccc(C(=O)N/N=C/c2c[nH]c3ccccc23)n1 | . | - | - | - | - | - | . | . | .
COc1ccc(NC(=O)c2cc(-c3cc(OC)c(OC)c(OC)c3)nc3ccccc23)cc1OC | . | - | - | - | - | - | . | . | .
CCOC(=O)Cc1c(C)nc2c(-c3ccc(OC)cc3)c(C)nn2c1C | - | - | - | - | - | - | - | - | -
Cc1ccc(N(C(=O)CNC(=O)c2ccco2)C(C(=O)NC2CCCCC2)c2ccncc2)cc1F (stereo not drawn) | . | - | - | - | - | - | . | . | .
O=C(Cc1ccc(Cl)cc1)Nc1ccc(N2CCN(C(=O)c3ccco3)CC2)c(Cl)c1 | - | -9.8 | - | - | - | - | 30% | 35% | -
CN(CCCNC(=O)CCc1cn(C)c2ccccc12)C1CCCCC1 | . | - | - | - | - | - | . | . | .
CC(=O)c1ccc(NC(=O)CN2C(=O)NC3(CCc4ccccc43)C2=O)cc1 (stereo not drawn) | . | . | . | - | . | . | . | . | .
O=C(Nc1ccc(S(=O)(=O)N2CCOCC2)cc1)c1ccccc1F | . | - | - | - | - | - | . | . | .
CSc1ccccc1NC(=O)CSCc1ccc(C)cc1 | -3.86 | - | - | - | - | - | - | - | -
O=C(Nc1ccc2[nH]ncc2c1)c1ccccc1Cl | . | - | - | - | - | - | . | . | .
Cc1ccc(CN2CCN(Cc3ccccc3C(F)(F)F)CC2)cc1 | - | - | - | - | - | - | - | - | -
COc1cc(CN2CCN(Cc3ccccc3C(F)(F)F)CC2)cc(OC)c1OC | . | - | - | - | - | - | - | - | -
N#Cc1nc(COc2ccccc2)oc1N1CCN(Cc2ccccc2)CC1 | . | - | - | - | - | - | . | . | .
